MrgX1 ag = activates human MrgX1 receptor signaling | Q96LB2 | MrgX1-HEK293 cells, Fluo-4 calcium fluorescence, agonist mode; active compounds read high | B-score at 10 µM | hit rate 0.44% among 310,000;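 active = calcium response B-score plate-corrected fluorescence ratio at least 3 library SD, with starting fluorescence B-score inside 5 SD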
Target sequence (Q96LB2 whole entry, looked up): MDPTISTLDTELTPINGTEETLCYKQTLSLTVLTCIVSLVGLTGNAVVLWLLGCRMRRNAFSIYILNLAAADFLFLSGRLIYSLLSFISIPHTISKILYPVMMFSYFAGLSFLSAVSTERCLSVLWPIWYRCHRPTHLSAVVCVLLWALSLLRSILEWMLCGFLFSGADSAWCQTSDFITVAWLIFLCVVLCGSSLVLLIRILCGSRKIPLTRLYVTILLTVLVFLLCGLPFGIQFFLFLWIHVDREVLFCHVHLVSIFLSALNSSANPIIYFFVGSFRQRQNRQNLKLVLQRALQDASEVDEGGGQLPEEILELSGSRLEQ
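Test system: HEK293 cells stably expressing human MrgX1 receptor; Input: fifteen thousand cells per well; Dosing: compound delivered in addition one of three; Schedule: overnight seeding, then 1 h dark dye loading; Technique: Fluo-4 NW calcium fluorescence; Measure: B-scored fluorescence response ratio; Controls: positive and negative controls per plate.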
RGS4 block = inhibitors of human RGS4; P49798; HEK293 M3R/RGS4 inducible, Fluo-4 calcium flux; active compounds read high; triggered by carbachol at its EC20; B-score at 10 µM; hit rate 0.45% among 310,000; AID 463165;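 active = B-score, a plate-corrected calcium signal, over three deviations above library mean, with baseline fluorescence within five deviations of library mean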;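 note: RGS4 expression induced by doxycycline in cells with stable M3 receptor; B-score is computed from the integrated fluorescence ratio over baseline after carbachol; higher B-score means a larger calcium signal and so more RGS4 inhibition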
Target sequence (P49798 whole entry, looked up): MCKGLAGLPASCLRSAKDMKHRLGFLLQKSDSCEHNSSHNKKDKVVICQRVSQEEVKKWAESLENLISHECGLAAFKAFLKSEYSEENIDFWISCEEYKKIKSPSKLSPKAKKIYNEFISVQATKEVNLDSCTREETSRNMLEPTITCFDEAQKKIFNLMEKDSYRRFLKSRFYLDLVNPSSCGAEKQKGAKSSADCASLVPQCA
MrgX1 antagonist = human MrgX1 receptor antagonism, primary screen; Q96LB2; MRGX1-HEK293 calcium flux, Fluo-4, BAM8-22 antagonism; active compounds read low; B-score at 10 µM; hit rate 1.3% among 310,000; AID 588676;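 active = calcium-response B-score plate-corrected more than 3 library SD below zero, starting fluorescence within 5 deviations, no agonist response on first addition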;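 note: peak minus trough fluorescence over baseline after final BAM8-22 challenge near maximal dose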
MrgX1 allo act = human MrgX1 positive allosteric modulation, primary screen | Q96LB2 | MrgX1-HEK293, Fluo-4 calcium flux, FDSS; active compounds read high | B-score at 10 µM | hit rate 0.63% among 310,000;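 active = plate-corrected calcium response at least 3 library SD above typical, normal starting fluorescence, not activating the receptor alone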;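 note: compound read alongside a low EC10 to EC30 dose of BAM8-22 agonist; peak minus trough fluorescence over baseline measured at the second addition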
RGS4 act = RGS4 potentiation or activation. HEK293 M3R/inducible RGS4, carbachol calcium flux Fluo4; active compounds read low. B-score at 10 µM. hit rate 0.92% among 310,000;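 active = B-score of the integrated calcium signal more than 4 SD below the library mean, with starting fluorescence not abnormally high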;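 note: negative B-score means reduced calcium response which marks RGS4 activation or potentiation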
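test system = M3R-expressing HEK293 line, RGS4 induced by doxycycline | probe or stimulus = carbachol at ECmax as muscarinic agonist stimulus | timing = dye loading 30 min 37 °C, buffer rest 30 min RT | signal = calcium dye Fluo4 fluorescence | evaluation = B score from integrated fluorescence ratio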
Of the large screens only hits and unclear results are named; the others gave an inactive call. Hits are enriched below; roughly 3.5% of the tested compounds scored in any of these assays.

CCN1CCN(Cc2ccc(NC(=O)c3ccc(C)c(NC(=O)C(=O)c4c[nH]c5ccccc45)c3)cc2C(F)(F)F)CC1	RGS4 act -8.8
Cc1ccc(S(=O)(=O)Nc2ccc3c(c2)C(=O)NC3=O)cc1[N+](=O)[O-]	none
CCCn1c(N2CCN(Cc3ccc(Cl)cc3)CC2)nc2ccccc21	MrgX1 ag 30
N=c1n(Cc2ccccc2)c2ccccc2n1CC(O)COc1ccc(Cl)cc1Cl (stereo unspecified)	RGS4 act -9 (no result: MrgX1 ag, MrgX1 antagonist, MrgX1 allo act)
CCOC(=O)c1sc2nc(CSc3ccccc3)nc(N3CCC(C(N)=O)CC3)c2c1C	none
CC1CCC(NS(=O)(=O)c2ccc(N3CCCC3=O)cc2)CC1 (stereo unspecified)	none
O=[N+]([O-])c1ccc(OCCCCN2CCCCC2)cc1	RGS4 act -7.6
CC(C)c1nc2cc(C(=O)N(C)Cc3ccc(F)cc3)ccc2o1	none
CC(=O)c1c(C)[nH]c(C(=O)N2CCN(c3ccccn3)CC2)c1C	none
COc1ccccc1Oc1ccc(S(=O)(=O)N2CCCC2)cc1	MrgX1 antagonist -6.15
CSCc1cc(N2CCOCC2)nc(-c2ccccc2)n1	none
CC1(C)CC(=O)C=C(Nc2cccc(Cl)c2Cl)C1	none
NC(=O)CN1C(=O)C(O)(CC(=O)/C=C\c2ccc3c(c2)OCO3)c2ccccc21 (stereo unspecified)	none
COc1ccc(-c2c[n+]3c(n2-c2ccccc2)SCC3)cc1	RGS4 act -8.5
O=C(NN1C(=O)C2C(c3ccccc3)C=CC(c3ccccc3)C2C1=O)c1cccc(Br)c1 (stereo unspecified)	RGS4 act -10.1
O=C(c1cccc(C(F)(F)F)c1)C1CCCN(Cc2cccc(OCCO)c2)C1 (stereo unspecified)	RGS4 act -7
CCOc1cc(/C=C/C(=O)N(CC)CC(=O)NCc2cccs2)cc(Cl)c1OC	none
CCOc1ccc(C(=O)C(CCC(CN(C)C)C(=O)c2ccc(OCC)cc2)CN(C)C)cc1 (stereo unspecified)	RGS4 act -7.95 (no result: MrgX1 ag, MrgX1 antagonist, MrgX1 allo act)
CC(NCC(O)COc1ccccc1)C1COc2ccccc2O1 (stereo unspecified)	none
COC(=O)CCC(=O)Nc1sc(Cc2ccccc2)c(C)c1C(N)=O	none
Cc1cc(C)cc(N=Cc2[nH]c3ccc(Br)c(Cl)c3c2O)c1	MrgX1 ag 39
COc1ccccc1N=c1oc2cc(O)ccc2cc1C(N)=O	none
O=C(COc1ccc(Cl)cc1Cl)N/N=C/c1cccnc1	none
COc1ccccc1CNC(=O)CCCc1nnc2n(C)c(=O)c3sccc3n12	none
CC(C)OCCCNC(=O)C1CC(=O)N(CCc2ccc(F)cc2)C1 (stereo unspecified)	none
CCCCC(O)(c1ccc(CC)cc1)C(CN1CCOCC1)c1ccccc1 (stereo unspecified)	none
O=c1cc(/C=C/c2c(F)cccc2Cl)[nH]c2ccccc12	none
COC(=O)c1cc(OC)c(OC)cc1NC(=S)N1CCN(C)CC1	none
O=C(c1ccccc1O)N1N=C(C(F)(F)F)CC1(O)c1ccc([N+](=O)[O-])cc1 (stereo unspecified)	none
CCOCCOC(=O)C(C)Oc1ccc(Oc2nc(Cl)ccc2Cl)cc1 (stereo unspecified)	MrgX1 antagonist -8.5
CC(C)C[C@@H](CO)N1CCN(Cc2ccc([N+](=O)[O-])cc2)CCC1=O	none
O=c1[nH]c(SCc2ccccc2)nc2[nH]ncc12	none
COc1ccc(OC)c(NC(=O)COC(=O)CCCN2C(=O)c3ccccc3C2=O)c1	MrgX1 antagonist -9
Cc1ccc(C(CNS(=O)(=O)c2cc(F)ccc2F)N2CCN(C)CC2)cc1 (stereo unspecified)	none (no result: MrgX1 ag, MrgX1 antagonist, MrgX1 allo act)
O=C(COc1cccc(NC(=O)c2ccccc2)c1)c1ccccc1	none
CSc1ccc(Cl)c(C(=O)NCCOc2cc(C)ccc2C(C)C)c1	RGS4 act -7.2
CCN(CC)CC#CCC(O)(c1ccccc1)c1ccc(Br)cc1 (stereo unspecified)	RGS4 act -7.78
O=C(c1ccc(=O)n(Cc2ccc(Cl)c(Cl)c2)c1)N1CCOCC1	MrgX1 antagonist -7.44
COc1ccccc1-n1cc(CN2CCN(C3CCCC3)C(CCO)C2)cn1 (stereo unspecified)	none
O=C(CS(=O)(=O)c1ccccc1)c1cc2cc(F)ccc2oc1=O	MrgX1 ag 61
CCOC(=O)C1CCCN(C(=O)c2cc(Nc3ccc(OC)c(OC)c3)nc3ccccc23)C1 (stereo unspecified)	none
COc1ccccc1-c1cc(C(F)(F)F)nc(S(C)(=O)=O)n1	none
Cc1ccc(C)c(N2CCN(C(=O)C34CC5CC(C3)CC(n3nnc(C)n3)(C5)C4)CC2)c1	none
O=C(NCC1CCCO1)c1cc(-c2ccc(F)cc2)no1 (stereo unspecified)	none
Cc1cc(C(=O)Cn2cnc3ccccc3c2=O)c(C)n1C1CC1	none
Cc1ccc(-n2nc3c(=O)n(CCCC(=O)NCc4ccccc4Cl)nc(C)c3c2C)cc1	MrgX1 antagonist -6.5
O=C(CCN1C(=O)/C(=C/C=C/c2ccccc2)SC1=S)Nc1nc2ccccc2s1	none
Cc1ccc([N+](=O)[O-])cc1N(CC(=O)NC1CCCC1)S(C)(=O)=O	MrgX1 allo act 11
CCc1ccc(NC(=O)CS(=O)CC(=O)NCC2OCCc3ccccc32)cc1 (stereo unspecified)	none
COc1ccc(N2CCN(C(CNC(=O)CC(C)(C)C)c3ccc4c(c3)OCO4)CC2)cc1 (stereo unspecified)	none
O=C(NNC(=O)C1CC2CCC1C2)c1sc2ccccc2c1Cl (stereo unspecified)	MrgX1 allo act 6.9
CCCCC(OC(=O)CN1C(=O)COc2ccccc21)C(=O)NC1CCCCC1 (stereo unspecified)	none
COC(=O)c1ccc(NC(=O)c2cccc(C)c2[N+](=O)[O-])cc1	MrgX1 antagonist -6.3
CCOc1cc(/C=N/NC(=O)c2nn(C)cc2Br)ccc1OCc1ccccc1	MrgX1 antagonist -6.8
Cc1ccccc1-c1oc(C)c(C)[n+]1[O-]	MrgX1 allo act 7.8
COc1cc(/C=C2/C(=O)NN(c3ccc(C)c(Cl)c3)C2=O)cc([N+](=O)[O-])c1O	none
Cc1ccc(C(C)NC(=O)c2cc3cc(Br)ccc3oc2=N)cc1 (stereo unspecified)	RGS4 act -9.2
Cc1cc(C)c2nc(-c3ccncc3)cc(C(=O)N3CCN(Cc4ccccc4Cl)CC3)c2c1	RGS4 act -7.38
Cc1ccc(CNC(=O)C(NS(=O)(=O)c2cccs2)C(C)C)cc1 (stereo unspecified)	none
C(=N\N(Cc1ccccc1)c1ccccc1)/c1cccnc1	RGS4 act -7.86
CC(C)CCN(C(=S)Nc1cccc(F)c1)C(C)c1cccs1 (stereo unspecified)	MrgX1 allo act 10
Cc1nc(N/N=C/c2ccc(O)cc2O)cc(N2CCOCC2)n1	RGS4 act -7.6
CCN(CC)CCCNC(=O)C1CCN(C(=O)c2cc3sccc3n2Cc2ccc(F)cc2)CC1	MrgX1 antagonist -5.96
CC(=O)Nc1ccc(NC(=O)Nc2ccc3c(c2)N(C)C(=O)CS3)cc1	none
CC(=O)N1N=C(c2ccc(NS(C)(=O)=O)cc2)CC1c1ccc2nccnc2c1 (stereo unspecified)	MrgX1 antagonist -7.2

Assay outcomes: PubChem BioAssay, Johns Hopkins Ion Channel Center
